Source: ChEMBL document CHEMBL4368921, “Discovery of novel simplified isoxazole derivatives of sampangine as potent anti-cryptococcal agents” (2019)
In brackets after ≈: the same amount, converted by molar mass. Activity calls are given as the source filed them. The rule behind the calls is not given here.

Legend:
Cryptococcus neoformans [1] = assay: Antifungal activity against Cryptococcus neoformans var. grubii H99 after 48 hrs by serial dilution method; format: functional
Procedure, shortened: (§1)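 Broth serial dilution per NCCLS. Medium was RPMI 1640 buffered with 0.165M MOPS, NaHCO3 (0.2%) and NaOH (0.27%). Strains were pre-grown in YPD at 30 °C with shaking. Inoculum 10³ CFU/mL; compounds in DMSO. Plates incubated at 35 °C for 48 h. MIC80 is the concentration giving 80% inhibition.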

Candida albicans = assay: Antifungal activity against Candida albicans SC5314 after 48 hrs by serial dilution method; format: functional; settings: SC5314, 48 h; procedure, shortened: as §1
Cryptococcus neoformans [2] = assay: Antibiofilm activity against Cryptococcus neoformans var. grubii H99 at 0.062 to 8 ug/mL after 24 hrs by XTT analysis; format: functional, organism-based
Procedure, shortened: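 H99 cells at 1.0×10^6 CFU/mL in RPMI 1640 left to adhere 90 min at 37 °C. Non-adherent cells were removed and the wells washed three times with PBS. Fresh RPMI with drug (0.062-8 µg/mL) or drug-free control was added, then 24 h more at 37 °C. Formation rate by XTT reduction. Means ± SD of three independent experiments; ANOVA and t-test.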

Cryptococcus neoformans [3] = assay: Antifungal activity against Cryptococcus neoformans var. grubii ATCC 34877 after 48 hrs by serial dilution method; format: functional; settings: var. grubii ATCC 34877, 48 h; procedure, shortened: as §1
Cryptococcus gattii = assay: Antifungal activity against Cryptococcus gattii ATCC 14116 after 48 hrs by serial dilution method; settings: ATCC 14116, 48 h

Row | MIC80 (Cryptococcus neoformans [1]) | MIC80 (Candida albicans) | Compound | Activity (Cryptococcus neoformans [2]) | MIC80 (Cryptococcus neoformans [3]) | MIC80 (Cryptococcus gattii)
1 | > 64 µg/mL | > 64 µg/mL | COc1cccc(-c2noc3c2C(=O)c2sccc2C3=O)c1 |  |  | 
2 | 1 µg/mL (≈ 3.48 µM) | > 64 µg/mL | O=C1c2ccsc2C(=O)c2c(-c3ccsc3)noc21 |  |  | 
3 |  |  | C[C@@H]1[C@H](O)[C@@H](C)/C=C/C=C/C=C/C=C/C=C/C=C/C=C/[C@H](O[C@@H]2O[C@H](C)[C@@H](O)[C@H](N)[C@@H]2O)C[C@@H]2O[C@](O)(C[C@@H](O)C[C@@H](O)[C@H](O)CC[C@@H](O)C[C@@H](O)CC(=O)O[C@H]1C)C[C@H](O)[C@H]2C(=O)O | Active |  | 
4 | 0.25 µg/mL (≈ 0.694 µM) | > 64 µg/mL | O=C1c2ccsc2C(=O)c2c(-c3ccccc3Br)noc21 |  |  | 
5 | 0.25 µg/mL (≈ 0.835 µM) | > 64 µg/mL | O=C1c2ccsc2C(=O)c2c(-c3ccccc3F)noc21 |  |  | 
6 | 0.25 µg/mL (≈ 0.886 µM) | 8 µg/mL (≈ 28.3 µM) | O=C1c2ccsc2C(=O)c2c(-c3ccncc3)noc21 |  | 0.5 µg/mL (≈ 1.77 µM) | 1 µg/mL (≈ 3.54 µM)
7 | 1 µg/mL (≈ 3.39 µM) | > 64 µg/mL | Cc1ccc(-c2noc3c2C(=O)c2sccc2C3=O)cc1 |  |  | 
8 | > 64 µg/mL | > 64 µg/mL | O=C1c2ccsc2C(=O)c2c(-c3cccc(Br)c3)noc21 |  |  | 
9 | 0.25 µg/mL (≈ 0.886 µM) | 8 µg/mL (≈ 28.3 µM) | O=C1c2ccsc2C(=O)c2c(-c3ccccn3)noc21 |  |  | 
10 | 2 µg/mL (≈ 6.96 µM) | > 64 µg/mL | O=C1c2ccsc2C(=O)c2c(-c3cccs3)noc21 |  |  | 

Row | Compound | MIC80 (Cryptococcus neoformans [1]) | MIC80 (Candida albicans) | Activity (Cryptococcus neoformans [2]) | MIC80 (Cryptococcus neoformans [3]) | MIC80 (Cryptococcus gattii)
11 | C[C@@H](c1ncncc1F)[C@](O)(Cn1cncn1)c1ccc(F)cc1F [VORICONAZOLE] | 0.12 µg/mL (≈ 0.344 µM) | 0.12 µg/mL (≈ 0.344 µM) |  | 0.12 µg/mL (≈ 0.344 µM) | 0.12 µg/mL (≈ 0.344 µM)
